By IC50 is commonly meant the concentration at which inhibition is half-maximal. A higher IC50 goes with weaker potency. For orientation: IC90 means the point of the concentration-response curve where the effect stands at 90%. Read a high IC90 as a need for much substance.

This note sets out measurements from ChEMBL document CHEMBL1142069, “Caspofungin in combination with amphotericin B against Candida parapsilosis” (Antimicrob Agents Chemother, 2007).

Holding throughout (assay type): functional, organism-based
The subject of experiment [1] is Candida parapsilosis. The experiment in a line: Growth inhibition of Candida parapsilosis after 24 hrs by broth dilution assay. To be noted: Lodderomyces parapsilosis. The method in brief: (§1)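 CLSI-derived checkerboard broth microdilution in RPMI 1640 with 0.165 M MOPS, pH 7.0. Final ranges were AMB 0.03–2.0 µg/ml and CAS 0.03–64 µg/ml, alone or combined. Inoculum 1.0 x 10^3 to 5.0 x 10^3 CFU/ml (2x), 35°C in air. OD490 read at 24 and 48 h; IC50/IC90 taken as 50%/90% turbidity reduction versus control. Quintuplicate.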
For orientation: Broth dilution looks for growth in wells or tubes with falling amounts of substance.

The test system of experiment [2] is Candida parapsilosis. As to the kind of experiment: Growth inhibition of Candida parapsilosis after 48 hrs by broth dilution assay. To be noted: Lodderomyces parapsilosis. The procedure, abridged:
as §1

For experiment [3], the system named is Candida parapsilosis. As to the kind of experiment: Antifungal activity against Candida parapsilosis at 0.5 ug/ml after 24 hrs. The procedure, abridged: (§2)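 Time-kill with C. parapsilosis strain no. 3. A 0.5 McFarland suspension was diluted 1:10 into MOPS-buffered RPMI 1640 with drug alone or combined, shaken at 35°C. Samples were taken at 0, 2, 6 and 24 h, serially diluted 10-fold and plated on Sabouraud dextrose agar. CFU counted after 48 h at 35°C; detection limit 20 CFU/ml. Triplicate.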

For experiment [4], the system named is Candida parapsilosis. As to the kind of experiment: Antifungal activity against Candida parapsilosis at 4 ug/ml after 24 hrs. The procedure, abridged: as §2
For experiment [5], the system named is Candida parapsilosis. As to the kind of experiment: Fungistatic effect on Candida parapsilosis at 256 ug/ml after 24 hrs.

Converted amounts (≈) assume the structure as drawn. The source made the active and inactive calls. The calls are words filed in the database; no cut-off is given here.

In the experiment on Candida parapsilosis [1], `C[C@@H]1[C@H](O)[C@@H](C)/C=C/C=C/C=C/C=C/C=C/C=C/C=C/[C@H](O[C@@H]2O[C@H](C)[C@@H](O)[C@H](N)[C@@H]2O)C[C@@H]2O[C@](O)(C[C@@H](O)C[C@@H](O)[C@H](O)CC[C@@H](O)C[C@@H](O)CC(=O)O[C@H]1C)C[C@H](O)[C@H]2C(=O)O` [AMPHOTERICIN B] had an IC50 of 0.16 µg/mL (≈ 0.173 µM) and an IC90 of 0.34 µg/mL (≈ 0.368 µM). Further, in the experiment with Candida parapsilosis [2], the IC50 stood at 0.18 µg/mL (≈ 0.195 µM) and the 90% effect concentration (IC90) worked out at 0.68 µg/mL (≈ 0.736 µM). Moreover, the result with Candida parapsilosis [3] was inactive.
`CC[C@H](C)C[C@H](C)CCCCCCCCC(=O)N[C@H]1C[C@@H](O)[C@@H](NCCN)NC(=O)[C@@H]2[C@@H](O)CCN2C(=O)[C@H]([C@H](O)CCN)NC(=O)[C@H]([C@H](O)[C@@H](O)c2ccc(O)cc2)NC(=O)[C@@H]2C[C@@H](O)CN2C(=O)[C@H]([C@@H](C)O)NC1=O` [CASPOFUNGIN]: the IC50 in the experiment with Candida parapsilosis [1] was found to be 0.79 µg/mL (≈ 0.723 µM); in the experiment on Candida parapsilosis [2], 1.17 µg/mL (≈ 1.07 µM). In addition, the figures for the IC90 in the experiment with Candida parapsilosis [1] and in the experiment on Candida parapsilosis [2] were 1.36 µg/mL (≈ 1.24 µM) and 2.33 µg/mL (≈ 2.13 µM), respectively. The outcome in the experiment on Candida parapsilosis [4] was inactive. Besides, in the experiment on Candida parapsilosis [5], the result was Active.
